ChEMBL document CHEMBL1152792, “Synthesis and anticonvulsant activity of amino acid-derived sulfamides” (J Med Chem, 2009)
Active and inactive are the calls of the source. The rule behind the calls is not given here.

Assays:
Mus musculus [1] = assay: Toxicity in albino mouse at 30 mg/kg, ip after 0.5 hrs by rotarod test; assay type: organism-based; set-up: dose 30 mg/kg, route intraperitoneal; conditions: in vivo
Summary of the method: (§1)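 Neurotoxicity was screened by the standardized rotarod test in the ADD phase I protocol. Adult male albino mice (18–23 g) received compound ip in 30% PEG 400 and 10% water at 0.01 mL/g. Animals were tested 0.5 and 4 h post-dose. Result scored as toxic/tested animals.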

Mus musculus [2] = assay: Anticonvulsant activity in albino mouse at 300 mg/kg, ip after 0.5 hrs by MES test; assay type: functional, organism-based; set-up: dose 300 mg/kg
Summary of the method: (§2)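 NIH Anticonvulsant Drug Development (ADD) program phase I screen in adult male albino mice (18–23 g). Compound given ip in 30% PEG 400 and 10% water at 0.01 mL/g body weight. Seizures were induced electrically (MES) or chemically (PTZ), and animals were tested 0.5 and 4 h after dosing. Result scored as protected/tested animals.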

Mus musculus [3] = assay: Anticonvulsant activity in albino mouse at 30 mg/kg, ip after 4 hrs by MES test; assay type: functional, organism-based; set-up: dose 30 mg/kg; summary of the method: as §2
Mus musculus [4] = assay: Anticonvulsant activity in albino mouse at 300 mg/kg, ip after 4 hrs by MES test; assay type: functional, organism-based; set-up: dose 300 mg/kg; summary of the method: as §2
Mus musculus [5] = assay: Anticonvulsant activity in albino mouse at 30 mg/kg, ip after 0.5 hrs by MES test; assay type: functional, organism-based; set-up: dose 30 mg/kg; summary of the method: as §2
Mus musculus [6] = assay: Toxicity in albino mouse at 30 mg/kg, ip after 4 hrs by rotarod test; assay type: organism-based; set-up: dose 30 mg/kg, route intraperitoneal; conditions: in vivo; summary of the method: as §1
Mus musculus [7] = assay: Toxicity in albino mouse at 300 mg/kg, ip after 4 hrs by rotarod test; assay type: organism-based; set-up: dose 300 mg/kg, route intraperitoneal; conditions: in vivo; summary of the method: as §1
Mus musculus [8] = assay: Toxicity in albino mouse at 100 mg/kg, ip after 0.5 hrs by rotarod test; assay type: organism-based; set-up: dose 100 mg/kg, route intraperitoneal; conditions: in vivo; summary of the method: as §1
Mus musculus [9] = assay: Toxicity in albino mouse at 100 mg/kg, ip after 4 hrs by rotarod test; assay type: organism-based; set-up: dose 100 mg/kg, route intraperitoneal; conditions: in vivo; summary of the method: as §1
Mus musculus [10] = assay: Toxicity in albino mouse at 300 mg/kg, ip after 0.5 hrs by rotarod test; assay type: organism-based; set-up: dose 300 mg/kg, route intraperitoneal; conditions: in vivo; summary of the method: as §1
Mus musculus [11] = assay: Anticonvulsant activity in albino mouse at 30 mg/kg, ip after 4 hrs by PTZ test; assay type: functional, organism-based; set-up: dose 30 mg/kg; summary of the method: as §2
Mus musculus [12] = assay: Anticonvulsant activity in albino mouse at 100 mg/kg, ip after 4 hrs by MES test; assay type: functional, organism-based; set-up: dose 100 mg/kg; summary of the method: as §2
Mus musculus [13] = assay: Anticonvulsant activity in albino mouse at 100 mg/kg, ip after 4 hrs by PTZ test; assay type: functional, organism-based; set-up: dose 100 mg/kg; summary of the method: as §2
Mus musculus [14] = assay: Anticonvulsant activity in albino mouse at 100 mg/kg, ip after 0.5 hrs by MES test; assay type: functional, organism-based; set-up: dose 100 mg/kg; summary of the method: as §2
Mus musculus [15] = assay: Anticonvulsant activity in albino mouse at 300 mg/kg, ip after 0.5 hrs by PTZ test; assay type: functional, organism-based; set-up: dose 300 mg/kg; summary of the method: as §2
Mus musculus [16] = assay: Anticonvulsant activity in albino mouse at 300 mg/kg, ip after 4 hrs by PTZ test; assay type: functional, organism-based; set-up: dose 300 mg/kg; summary of the method: as §2
Mus musculus [17] = assay: Anticonvulsant activity in albino mouse at 100 mg/kg, ip after 0.5 hrs by PTZ test; assay type: functional, organism-based; set-up: dose 100 mg/kg; summary of the method: as §2
Mus musculus [18] = assay: Anticonvulsant activity in albino mouse at 30 mg/kg, ip after 0.5 hrs by PTZ test; assay type: functional, organism-based; set-up: dose 30 mg/kg; summary of the method: as §2
Mus musculus [19] = assay: Anticonvulsant activity in ip dosed albino mouse after 2 hrs by MES test; assay type: functional
Summary of the method: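 Phase II quantitative MES test in adult male albino mice (18–23 g). Compound given ip in 30% PEG 400 and 10% water at 0.01 mL/g. Testing was done at the previously determined time of peak effect. Six mice per dose group; ED50 (dose protecting 50% of animals, μmol/kg) calculated from the dose–response curve.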

Mus musculus [20] = species on record: Mus musculus; assay: Ratio of valproic acid ED50 to compound ED50 in albino mouse after 2 hrs by MES test; assay type: functional
Summary of the method: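 The compound ED50 came from ip dosing in male albino mice (six per dose) at the time of peak effect. The valproate ED50 was taken from earlier literature.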

| SMILES | Activity (Mus musculus [1]) | Activity (Mus musculus [2]) | Activity (Mus musculus [3]) | Activity (Mus musculus [4]) | Activity (Mus musculus [5]) | Activity (Mus musculus [6]) | Activity (Mus musculus [7]) | Activity (Mus musculus [8]) | Activity (Mus musculus [9]) | Activity (Mus musculus [10]) | Activity (Mus musculus [11]) | Activity (Mus musculus [12]) | Activity (Mus musculus [13]) | Activity (Mus musculus [14]) | Activity (Mus musculus [15]) | Activity (Mus musculus [16]) | Activity (Mus musculus [17]) | Activity (Mus musculus [18]) | ED50 (Mus musculus [19]) [µmol/kg] | Ratio ED50 (Mus musculus [20]) |
| --- | --- | --- | --- | --- | --- | --- | --- | --- | --- | --- | --- | --- | --- | --- | --- | --- | --- | --- | --- | --- |
| COC(=O)CCNS(=O)(=O)NC1CCCCC1 | Non-toxic | inactive | inactive | inactive | inactive | Non-toxic | Non-toxic | Non-toxic | Non-toxic | Non-toxic | – | – | – | – | – | – | – | – | – | – |
| COC(=O)CNS(=O)(=O)NC(=O)OC(C)(C)C | Non-toxic | inactive | inactive | inactive | inactive | Non-toxic | Non-toxic | Non-toxic | Non-toxic | Non-toxic | inactive | inactive | inactive | inactive | inactive | inactive | inactive | inactive | – | – |
| COC(=O)[C@@H](NS(=O)(=O)N[C@H](C(=O)OC)C(C)C)C(C)C | Non-toxic | – | inactive | inactive | inactive | Non-toxic | Non-toxic | Non-toxic | Non-toxic | Non-toxic | inactive | inactive | inactive | – | inactive | inactive | inactive | inactive | – | – |
| CCCC(CCC)CN(C(=O)OC(C)(C)C)S(=O)(=O)NCC(=O)OC | Non-toxic | inactive | inactive | – | inactive | Non-toxic | Non-toxic | Non-toxic | Non-toxic | Non-toxic | inactive | inactive | inactive | inactive | inactive | inactive | inactive | inactive | – | – |
| CCCCNS(=O)(=O)NCCC(=O)OC | Non-toxic | – | – | – | – | Non-toxic | Non-toxic | Non-toxic | Non-toxic | Non-toxic | inactive | – | inactive | – | inactive | inactive | inactive | inactive | 71 | 14.2 |
| COC(=O)CCNS(=O)(=O)NCCC(=O)OC | Non-toxic | – | inactive | inactive | inactive | Non-toxic | Non-toxic | Non-toxic | Non-toxic | Non-toxic | inactive | inactive | inactive | – | inactive | inactive | inactive | inactive | – | – |
| COC(=O)CNS(=O)(=O)N(Cc1ccccc1)C(=O)OC(C)(C)C | Non-toxic | inactive | inactive | inactive | inactive | Non-toxic | Non-toxic | Non-toxic | Non-toxic | Non-toxic | inactive | inactive | inactive | inactive | inactive | inactive | inactive | inactive | – | – |
| COC(=O)CCNS(=O)(=O)NCc1ccccc1 | Non-toxic | – | inactive | inactive | inactive | Non-toxic | Non-toxic | Non-toxic | Non-toxic | Non-toxic | – | inactive | inactive | – | inactive | inactive | inactive | inactive | – | – |
| COC(=O)CCNS(=O)(=O)NC(=O)OC(C)(C)C | Non-toxic | – | inactive | inactive | inactive | Non-toxic | Non-toxic | Non-toxic | Non-toxic | Non-toxic | inactive | inactive | inactive | inactive | inactive | inactive | inactive | inactive | – | – |
| CCCC(CCC)CN(C(=O)OC(C)(C)C)S(=O)(=O)NCCC(=O)OC | Non-toxic | inactive | inactive | inactive | inactive | Non-toxic | Non-toxic | Non-toxic | Non-toxic | Non-toxic | inactive | inactive | inactive | inactive | inactive | inactive | inactive | inactive | – | – |
| COC(=O)CNS(=O)(=O)NCc1ccccc1 | Non-toxic | inactive | inactive | inactive | inactive | Non-toxic | Non-toxic | Non-toxic | Non-toxic | Non-toxic | inactive | inactive | inactive | inactive | inactive | inactive | inactive | inactive | – | – |
| COC(=O)[C@@H](C)NS(=O)(=O)NC(=O)OC(C)(C)C | Non-toxic | inactive | inactive | inactive | inactive | Non-toxic | Non-toxic | Non-toxic | Non-toxic | Non-toxic | inactive | inactive | inactive | inactive | inactive | inactive | inactive | inactive | – | – |
| COC(=O)[C@H](C)NS(=O)(=O)N[C@@H](C)C(=O)OC | Non-toxic | inactive | inactive | inactive | inactive | Non-toxic | Non-toxic | Non-toxic | Non-toxic | Non-toxic | inactive | inactive | inactive | inactive | inactive | inactive | inactive | inactive | – | – |
| CCCC(CCC)CNS(=O)(=O)NCC(=O)OC | Non-toxic | – | inactive | – | inactive | Non-toxic | Non-toxic | Non-toxic | Non-toxic | Non-toxic | inactive | – | inactive | – | inactive | inactive | inactive | inactive | 139 | 7.3 |
